Our source for the IC50 and Survival values is ChEMBL document CHEMBL1129360, “Carbocyclic nucleosides as inhibitors of human tumor necrosis factor-alpha production: effects of the stereoisomers of (3-hydroxycyclopentyl)adenines” (J Med Chem, 1996).

Test [1] is filed under the species Homo sapiens. The experiment in a line: in vitro inhibitory activity was measured against interleukin-1-beta (IL1-beta) production. It is filed as functional. Summed up: (§1)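 Human peripheral blood mononuclear cells from normal volunteers were separated by density gradient. Adherent monocyte/macrophages were kept after 1 h and lifted with RPMI-1640/0.2% EDTA/5% FCS. Compounds in PBS (0.16, 0.8, 4.0, 20.0, 100 µM) were added to the cells 15 min before LPS. Cells were incubated 18 h at 37 °C, 5% CO2. Supernatant TNF-α, IL-1β and IL-6 were measured by specific ELISA, giving IC50.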

Test [2] is filed under the species Homo sapiens. The experiment in a line: in vitro inhibitory activity was measured against interleukin-6 (IL-6) production. The test is classed as functional, organism-based. An outline of the steps: as §1
The species named for test [3] is Homo sapiens. The experiment in a line: In vitro inhibitory activity was measured against tumor necrosis factor-alpha production. It is filed as functional. Summed up:
as §1

For test [4], the system named is Mus musculus. The experiment in a line: D-galactosamine sensitized mice were given 3 times the LD100 dose of LPS (100 mg/kg IP in PBS). It is filed as functional. Summed up: (§2)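 Female CF1 mice were fasted overnight, then given compound at 100 mg/kg ip in PBS 1 h before an ip challenge of D-galactosamine (20 mg) plus S. enteritidis LPS (15-250 ng). The LPS LD100 was set for each shipment of mice, and the challenge was at LD100 or 3× LD100. Mice were refed after challenge and survival was scored at 8 h. PBS vehicle served as control.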

In test [5] the test system is Mus musculus. The experiment in a line: Protective effects against lethal injections of D-galactosamine sensitized Lipopolysaccharide challenged (LD100) CF1 mice (100 mg/kg IP in PBS). The test is classed as functional. Summed up:
as §2

As to `Nc1ncnc2c1ncn2[C@H]1CC[C@@H](O)C1`, the IC50 (usually the concentration that gives 50% inhibition) is greater than 100 µM in the test listed under Homo sapiens [1], greater than 100 µM in the test filed under Homo sapiens [2] and 40 µM in the test filed under Homo sapiens [3]. The Survival with Mus musculus [4] was found to be 0%; with Mus musculus [5], 88%.
On to `Nc1ncnc2c1ncn2[C@H]1CC[C@H](O)C1`, for which the IC50 is greater than 100 µM in the test filed under Homo sapiens [1], greater than 100 µM in the test filed under Homo sapiens [2] and 16 µM in the test filed under Homo sapiens [3]. Besides, the Survival came to 0% in the test on Mus musculus [4] and 63% with Mus musculus [5].
In the case of `Nc1ncnc2c1ncn2[C@@H]1CC[C@@H](O)C1`, the IC50 was 76 µM in the test filed under Homo sapiens [1], greater than 100 µM in the test listed under Homo sapiens [2] and 9 µM in the test filed under Homo sapiens [3]. Further, the Survival with Mus musculus [4] and in the test on Mus musculus [5] was 100% throughout.
With `Nc1ncnc2c1ncn2[C@@H]1CC[C@H](O)C1`, the IC50 in the test filed under Homo sapiens [1] was greater than 100 µM; in the test filed under Homo sapiens [2] it was greater than 100 µM; in the test listed under Homo sapiens [3], 18 µM. Moreover, the Survival in the test on Mus musculus [4] came to 0%; in the test on Mus musculus [5] it was 50%.
Take `Nc1ncnc2c1ncn2[C@@H]1O[C@H](CO)[C@@H](O)[C@H]1O` [ADENOSINE]: the IC50 in the test filed under Homo sapiens [1] is greater than 100 µM; in the test listed under Homo sapiens [2], greater than 100 µM; in the test listed under Homo sapiens [3] it was 6 µM. In addition, the Survival in the test on Mus musculus [4] and in the test on Mus musculus [5] was 0% in each case.
Consider `CC(=O)CCCCn1c(=O)c2c(ncn2C)n(C)c1=O` [PENTOXIFYLLINE], for which the results for the IC50 in the test listed under Homo sapiens [1], in the test listed under Homo sapiens [2] and in the test listed under Homo sapiens [3] were greater than 100 µM, greater than 100 µM and 33 µM, respectively. Also, the Survival in the test on Mus musculus [4] was 0%; in the test with Mus musculus [5] it was 66%.
